Assay results as given in ChEMBL document CHEMBL1154352, “Toll-like receptor 7 selective synthetic oligoribonucleotide agonists: synthesis and structure-activity relationship studies” (J Med Chem, 2009).
The source made the active and inactive calls. The rule behind the calls is not given here.

Key:
[1] = target: T1, Toll-like receptor 7 (Homo sapiens) (UniProt Q9NYK1); test: Activation of human TLR7 expressed in HEK293XL assessed as fold induction of NF-kappaB activity at 50 ug/ml after 18 hrs by reporter gene assay relative to control
T1 sequence (whole entry): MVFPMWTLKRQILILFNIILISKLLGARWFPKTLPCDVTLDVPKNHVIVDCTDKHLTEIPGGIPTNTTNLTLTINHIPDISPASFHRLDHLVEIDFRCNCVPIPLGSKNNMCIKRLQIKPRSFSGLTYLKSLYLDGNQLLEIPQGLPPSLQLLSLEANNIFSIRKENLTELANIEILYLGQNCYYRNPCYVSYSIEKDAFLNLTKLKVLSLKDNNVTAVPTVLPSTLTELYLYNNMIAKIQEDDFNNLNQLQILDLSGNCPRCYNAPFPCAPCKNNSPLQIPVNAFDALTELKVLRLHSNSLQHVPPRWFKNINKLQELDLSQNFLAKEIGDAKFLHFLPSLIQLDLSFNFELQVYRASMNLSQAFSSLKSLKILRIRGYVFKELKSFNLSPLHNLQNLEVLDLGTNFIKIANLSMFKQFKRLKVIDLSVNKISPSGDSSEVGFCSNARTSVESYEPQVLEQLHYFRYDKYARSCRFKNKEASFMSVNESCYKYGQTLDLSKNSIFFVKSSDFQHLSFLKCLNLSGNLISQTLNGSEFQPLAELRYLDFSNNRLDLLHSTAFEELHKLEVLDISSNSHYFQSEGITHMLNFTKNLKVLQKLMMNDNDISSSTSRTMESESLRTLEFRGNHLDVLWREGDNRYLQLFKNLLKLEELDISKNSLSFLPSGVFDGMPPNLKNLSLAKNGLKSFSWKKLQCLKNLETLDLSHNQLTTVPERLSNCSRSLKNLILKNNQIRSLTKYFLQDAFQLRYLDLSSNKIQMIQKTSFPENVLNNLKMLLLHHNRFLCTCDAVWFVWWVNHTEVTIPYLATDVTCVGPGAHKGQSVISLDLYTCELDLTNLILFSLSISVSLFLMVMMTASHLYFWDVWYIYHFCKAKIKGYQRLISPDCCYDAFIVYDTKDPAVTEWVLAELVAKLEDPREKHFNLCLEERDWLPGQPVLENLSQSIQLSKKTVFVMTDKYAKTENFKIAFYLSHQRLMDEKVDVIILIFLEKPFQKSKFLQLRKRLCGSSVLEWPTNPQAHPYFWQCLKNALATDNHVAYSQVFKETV
In short: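 HEK293 cells stably expressing human TLR7 or TLR8, transiently transfected with SEAP reporter plasmid; medium replaced, SIMRA compounds added, 18 h incubation. Supernatant SEAP measured by QuantiBlue; expressed as fold increase in NF-κB activity over PBS control. Tabulated data at 50 μg/mL, representative of three independent experiments.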

Homo sapiens = species on record: Homo sapiens; test: Ratio of human TLR7 activity to human TLR8 activity
In short: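 TLR7/TLR8 ratio computed from fold NF-κB (SEAP reporter) activation in HEK293 cells stably expressing human TLR7 versus TLR8, compounds at 50 μg/mL, 18 h exposure; representative of three independent experiments.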

[2] = target: T2, Toll-like receptor 9 (Mus musculus) (UniProt Q9EQU3); test: Activation of mouse TLR9 expressed in HEK293 assessed as induction of NF-kappaB activity reporter gene assay; format: cell-based
T2 sequence (whole entry): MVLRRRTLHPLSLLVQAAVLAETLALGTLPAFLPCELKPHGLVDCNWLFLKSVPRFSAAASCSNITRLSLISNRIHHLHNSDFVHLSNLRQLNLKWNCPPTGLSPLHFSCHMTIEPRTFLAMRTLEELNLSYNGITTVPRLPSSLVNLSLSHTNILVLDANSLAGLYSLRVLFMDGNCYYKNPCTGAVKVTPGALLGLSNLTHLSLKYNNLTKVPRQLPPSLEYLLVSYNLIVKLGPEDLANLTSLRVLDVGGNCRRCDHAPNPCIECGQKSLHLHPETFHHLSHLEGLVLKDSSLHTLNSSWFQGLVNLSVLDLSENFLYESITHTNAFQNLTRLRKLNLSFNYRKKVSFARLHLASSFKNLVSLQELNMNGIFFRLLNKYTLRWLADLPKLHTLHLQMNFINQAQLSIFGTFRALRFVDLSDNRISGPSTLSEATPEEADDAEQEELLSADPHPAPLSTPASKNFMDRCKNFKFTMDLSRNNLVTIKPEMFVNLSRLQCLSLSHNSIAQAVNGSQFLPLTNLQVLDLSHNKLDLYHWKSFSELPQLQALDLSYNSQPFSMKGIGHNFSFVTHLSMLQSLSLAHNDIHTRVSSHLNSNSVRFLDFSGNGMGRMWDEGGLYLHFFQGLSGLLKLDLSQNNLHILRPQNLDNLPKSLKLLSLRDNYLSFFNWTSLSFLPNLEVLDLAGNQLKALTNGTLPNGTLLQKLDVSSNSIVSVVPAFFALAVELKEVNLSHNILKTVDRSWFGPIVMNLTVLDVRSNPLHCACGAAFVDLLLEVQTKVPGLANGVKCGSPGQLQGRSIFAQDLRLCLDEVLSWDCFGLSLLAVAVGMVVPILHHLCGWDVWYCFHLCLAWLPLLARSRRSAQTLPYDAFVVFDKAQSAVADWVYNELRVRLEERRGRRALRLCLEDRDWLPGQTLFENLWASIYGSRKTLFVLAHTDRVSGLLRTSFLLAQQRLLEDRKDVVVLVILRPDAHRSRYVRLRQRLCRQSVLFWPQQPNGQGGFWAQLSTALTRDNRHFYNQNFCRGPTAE

[3] = target: Toll-like receptor 3 (Homo sapiens) (UniProt O15455); test: Activation of human TLR3 expressed in HEK293 assessed as induction of NF-kappaB activity reporter gene assay; format: cell-based
Splenocyte [4] = test: Immunomodulatory activity in C57BL/6 mouse splenocytes bearing TLR7 receptor assessed as IL6 release at 100 ug/ml after 24 hrs by ELISA; format: functional, cell-based
In short: (§1)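 C57BL/6 splenocytes in RPMI 1640 with 10% FBS, penicillin/streptomycin, 2 mM L-glutamine, plated at 5 × 10^6 cells/mL; compounds in PBS added, 37 °C for 24 h. Supernatant IL-12 and IL-6 by ELISA; representative of three independent experiments.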

Splenocyte [5] = test: Immunomodulatory activity in C57BL/6 mouse splenocytes bearing TLR7 receptor assessed as IL12 release at 100 ug/ml after 24 hrs by ELISA; format: functional, cell-based; in short: as §1
PBMC [6] = test: Immunomodulatory activity in human PBMC assessed as induction of IL12 at 100 ug/ml after 24 hrs; format: functional, cell-based
In short: (§2)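 Human PBMCs plated at 5 × 10^6 cells/mL; compounds dissolved in PBS added at various concentrations, 37 °C for 24 h. Supernatant cytokines/chemokines quantified with human Luminex multiplex kit.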

PBMC [7] = test: Immunomodulatory activity in human PBMC assessed as induction of TNFalpha at 100 ug/ml after 24 hrs; format: functional, cell-based; in short: as §2
PBMC [8] = test: Immunomodulatory activity in human PBMC assessed as induction of IFN-alpha at 100 ug/ml after 24 hrs

Chain of Toll-like receptor 3 (Homo sapiens) (O15455 whole entry): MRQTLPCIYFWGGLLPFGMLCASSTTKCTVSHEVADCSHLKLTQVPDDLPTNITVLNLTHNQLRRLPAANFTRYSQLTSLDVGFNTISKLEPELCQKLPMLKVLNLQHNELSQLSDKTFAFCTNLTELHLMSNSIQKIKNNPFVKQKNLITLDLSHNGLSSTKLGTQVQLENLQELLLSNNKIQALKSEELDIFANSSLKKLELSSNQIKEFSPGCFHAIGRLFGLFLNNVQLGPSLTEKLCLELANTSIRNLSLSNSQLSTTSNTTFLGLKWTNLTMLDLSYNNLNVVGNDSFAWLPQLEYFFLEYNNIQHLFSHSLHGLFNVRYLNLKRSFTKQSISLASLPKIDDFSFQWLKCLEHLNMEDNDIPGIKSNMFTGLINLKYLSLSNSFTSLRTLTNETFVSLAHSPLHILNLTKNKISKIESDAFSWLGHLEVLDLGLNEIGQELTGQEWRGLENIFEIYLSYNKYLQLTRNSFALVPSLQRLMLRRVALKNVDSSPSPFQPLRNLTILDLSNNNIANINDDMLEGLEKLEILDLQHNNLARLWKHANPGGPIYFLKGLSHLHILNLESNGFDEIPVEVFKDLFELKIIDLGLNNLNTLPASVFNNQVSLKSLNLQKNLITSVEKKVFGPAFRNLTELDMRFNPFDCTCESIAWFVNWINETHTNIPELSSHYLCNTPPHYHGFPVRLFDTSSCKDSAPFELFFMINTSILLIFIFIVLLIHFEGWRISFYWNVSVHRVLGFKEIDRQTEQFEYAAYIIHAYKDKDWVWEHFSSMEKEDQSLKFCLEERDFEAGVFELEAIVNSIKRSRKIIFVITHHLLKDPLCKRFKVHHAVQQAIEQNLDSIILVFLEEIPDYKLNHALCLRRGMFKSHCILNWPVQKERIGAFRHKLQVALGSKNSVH

fold change (FC) [1] | Ratio (Homo sapiens) | Activity [2] | Activity [3] | Activity (Splenocyte [4]) | Activity (Splenocyte [5]) | SMILES | Activity (PBMC [6]) [pg/mL] | Activity (PBMC [7]) [pg/mL] | IFN-alpha (PBMC [8]) [pg/mL]
20.7 | 41.4 | inactive | inactive | Active | Active | Nc1ccn([C@@H]2O[C@H](COP(=O)(S)O[C@H]3[C@@H](O)[C@H](n4cnc5c(N)ncnc54)O[C@@H]3COP(=O)(S)O[C@H]3[C@@H](O)[C@H](n4ccc5c(=O)[nH]c(N)nc54)O[C@@H]3COP(=O)(S)O[C@H]3[C@@H](O)[C@H](n4ccc(N)nc4=O)O[C@@H]3COP(=O)(S)O[C@H]3[C@@H](O)[C@H](n4ccc5c(=O)[nH]c(N)nc54)O[C@@H]3COP(=O)(S)O[C@H]3[C@@H](O)[C@H](n4ccc(=O)[nH]c4=O)O[C@@H]3COP(=O)(S)O[C@H]3[C@@H](O)[C@H](n4ccc5c(=O)[nH]c(N)nc54)O[C@@H]3COP(=O)(S)O[C@H]3[C@@H](O)[C@H](n4cnc5c(N)ncnc54)O[C@@H]3COP(=O)(S)O[C@H]3[C@@H](O)[C@H](n4cnc5c(N)ncnc54)O[C@@H]3CO)[C@@H](OP(=O)(S)OC[C@H]3O[C@@H](n4ccc(=O)[nH]c4=O)[C@H](O)[C@@H]3OP(=O)(S)OC[C@H]3O[C@@H](n4ccc(=O)[nH]c4=O)[C@H](O)[C@@H]3OP(=O)(S)OCC(O)COP(=O)(S)O[C@H]3[C@@H](O)[C@H](n4ccc(=O)[nH]c4=O)O[C@@H]3COP(=O)(S)O[C@H]3[C@@H](O)[C@H](n4ccc(=O)[nH]c4=O)O[C@@H]3COP(=O)(S)O[C@H]3[C@@H](O)[C@H](n4ccc(N)nc4=O)O[C@@H]3COP(=O)(S)O[C@H]3[C@@H](O)[C@H](n4cnc5c(N)ncnc54)O[C@@H]3COP(=O)(S)O[C@H]3[C@@H](O)[C@H](n4ccc5c(=O)[nH]c(N)nc54)O[C@@H]3COP(=O)(S)O[C@H]3[C@@H](O)[C@H](n4ccc(N)nc4=O)O[C@@H]3COP(=O)(S)O[C@H]3[C@@H](O)[C@H](n4ccc5c(=O)[nH]c(N)nc54)O[C@@H]3COP(=O)(S)O[C@H]3[C@@H](O)[C@H](n4ccc(=O)[nH]c4=O)O[C@@H]3COP(=O)(S)O[C@H]3[C@@H](O)[C@H](n4ccc5c(=O)[nH]c(N)nc54)O[C@@H]3COP(=O)(S)O[C@H]3[C@@H](O)[C@H](n4cnc5c(N)ncnc54)O[C@@H]3COP(=O)(S)O[C@H]3[C@@H](O)[C@H](n4cnc5c(N)ncnc54)O[C@@H]3CO)[C@H]2O)c(=O)n1 (stereo partly drawn) | 171 | 1.7 | 123
17.5 | 21.9 | inactive | inactive | Active | Active | Nc1ccn([C@@H]2O[C@H](COP(=O)(S)O[C@H]3[C@@H](O)[C@H](n4cnc5c(N)ncnc54)O[C@@H]3COP(=O)(S)O[C@H]3[C@@H](O)[C@H](n4ccc5c(=O)[nH]c(N)nc54)O[C@@H]3COP(=O)(S)O[C@H]3[C@@H](O)[C@H](n4ccc(=O)[nH]c4=O)O[C@@H]3COP(=O)(S)O[C@H]3[C@@H](O)[C@H](n4ccc5c(=O)[nH]c(N)nc54)O[C@@H]3COP(=O)(S)O[C@H]3[C@@H](O)[C@H](n4cnc5c(N)ncnc54)O[C@@H]3COP(=O)(S)O[C@H]3[C@@H](O)[C@H](n4cnc5c(N)ncnc54)O[C@@H]3CO)[C@@H](OP(=O)(S)OC[C@H]3O[C@@H](n4ccc5c(=O)[nH]c(N)nc54)[C@H](O)[C@@H]3OP(=O)(S)OC[C@H]3O[C@@H](n4cnc5c(N)ncnc54)[C@H](O)[C@@H]3OP(=O)(S)OC[C@H]3O[C@@H](n4ccc(=O)[nH]c4=O)[C@H](O)[C@@H]3OP(=O)(S)OC[C@H]3O[C@@H](n4ccc(=O)[nH]c4=O)[C@H](O)[C@@H]3OP(=O)(S)OCC(O)COP(=O)(S)O[C@H]3[C@@H](O)[C@H](n4ccc(=O)[nH]c4=O)O[C@@H]3COP(=O)(S)O[C@H]3[C@@H](O)[C@H](n4ccc(=O)[nH]c4=O)O[C@@H]3COP(=O)(S)O[C@H]3[C@@H](O)[C@H](n4cnc5c(N)ncnc54)O[C@@H]3COP(=O)(S)O[C@H]3[C@@H](O)[C@H](n4ccc5c(=O)[nH]c(N)nc54)O[C@@H]3COP(=O)(S)O[C@H]3[C@@H](O)[C@H](n4ccc(N)nc4=O)O[C@@H]3COP(=O)(S)O[C@H]3[C@@H](O)[C@H](n4cnc5c(N)ncnc54)O[C@@H]3COP(=O)(S)O[C@H]3[C@@H](O)[C@H](n4ccc5c(=O)[nH]c(N)nc54)O[C@@H]3COP(=O)(S)O[C@H]3[C@@H](O)[C@H](n4ccc(=O)[nH]c4=O)O[C@@H]3COP(=O)(S)O[C@H]3[C@@H](O)[C@H](n4ccc5c(=O)[nH]c(N)nc54)O[C@@H]3COP(=O)(S)O[C@H]3[C@@H](O)[C@H](n4cnc5c(N)ncnc54)O[C@@H]3COP(=O)(S)O[C@H]3[C@@H](O)[C@H](n4cnc5c(N)ncnc54)O[C@@H]3CO)[C@H]2O)c(=O)n1 (stereo partly drawn) | 400 | 15.7 | 254
